What all share (format): functional, organism-based
Assay [1] deals with Serratia sp. The assay is described as follows: Antimicrobial activity against Serratia El-U 9213 at 400 ug/ml. Summed up:
(§1)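 Filter paper disk diffusion on nutrient agar seeded with the test bacterium. Disks were soaked in the test solution for 30 s, then placed on the agar surface. Plates were incubated at 30 °C for 2 days. Five replicates were run per compound at each concentration. Ampicillin at 200 and 400 μg/mL served as the reference.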

Assay [2] deals with Bacillus cereus. The assay is described as follows: Antimicrobial activity against Bacillus cereus El-U 8180 at 200 ug/ml. Summed up: as §1
In assay [3] the test system is Serratia sp. Put plainly: Antimicrobial activity against Serratia El-U 9213 at 200 ug/ml. Summed up:
as §1

The subject of assay [4] is Bacillus cereus. The assay is described as follows: Antimicrobial activity against Bacillus cereus El-U 8180 at 400 ug/ml. Summed up: as §1

Calls of active or inactive are those of the source. The rule behind the calls is not given here.

With `CC1=C2C[C@@]3(C)C(=C[C@H]2OC1=O)[C@H](O)CC[C@@H]3C`, the outcome in the assay with Serratia sp. [1] and in the assay on Serratia sp. [3] was inactive. For the same molecule, the outcome with Bacillus cereus [2] and in the assay on Bacillus cereus [4] was Active.

For the molecule `CO[C@@]12C=C3[C@H](O)CC[C@H](C)[C@@]3(C)CC1=C(C)C(=O)O2`, the outcome in the assay with Serratia sp. [1], in the assay with Bacillus cereus [2], in the assay with Serratia sp. [3] and in the assay on Bacillus cereus [4] was Active.

As to `CC1=C2C[C@@]3(C)C(=C[C@@]2(O)OC1=O)[C@H](O)CC[C@@H]3C`, the result in the assay on Serratia sp. [1], with Bacillus cereus [2], in the assay on Serratia sp. [3] and in the assay with Bacillus cereus [4] was Active.

Take `CO[C@@]12C[C@@]34O[C@@H]3CC[C@H](C)[C@@]4(C)CC1=C(C)C(=O)O2`: the result in the assay on Serratia sp. [1] and with Serratia sp. [3] was inactive. Further, the result in the assay on Bacillus cereus [2] and in the assay on Bacillus cereus [4] was Active.

`CO[C@@]12C[C@@H]3C(=O)CC[C@H](C)[C@@]3(C)CC1=C(C)C(=O)N2`: the result in the assay on Serratia sp. [1] and with Serratia sp. [3] was inactive. The outcome with Bacillus cereus [2] and in the assay on Bacillus cereus [4] was Active.

With `CC1=C2C[C@]3(C)[C@@H](C)CC[C@H]4O[C@]43C[C@@]2(O)OC1=O`, the result in the assay on Serratia sp. [1], in the assay with Bacillus cereus [2], in the assay on Serratia sp. [3] and in the assay on Bacillus cereus [4] was Active.

The values are drawn from ChEMBL document CHEMBL1158715, “Eremophilane-type sesquiterpene derivatives from Senecio aegyptius var. discoideus” (J Nat Prod, 2005).
